From publication PMC8251533 (Clinical Pharmacology in Drug Development, 2021)

Assays:
[1] = Semaglutide plasma pharmacokinetics after a single dose of oral semaglutide; assay type: in vivo, human
How it was run: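 Same crossover, dosing and fasting. Plasma was drawn predose and 0.5–24 h and analysed by LC-MS/MS (LLOQ 0.73 nmol/L). Trapezoidal AUC0-24h was used; log-transformed mixed models (volume, period fixed; subject random) allowed left-censoring. For correlation, log PK was modelled against log time to complete tablet erosion, assessed by gamma scintigraphy of ¹¹¹In-labelled tablets. 2^β gave the fold change per doubling. All-below-LLOQ profiles were imputed from 0.5×LLOQ.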

[2] = SNAC plasma pharmacokinetics after a single dose of oral semaglutide; assay type: in vivo, human; conditions: for Median tmax,SNAC: plasma, LC-MS/MS
How it was run: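 Two-period randomized crossover in 26 fasting healthy men. Each received one 10 mg tablet (coformulated with 300 mg absorption enhancer), upright, between 8 and 11 am, with 50 or 240 mL water. Fasting continued ≥4 h, with 200 mL water at 2 h. Plasma was drawn predose and 10 min–6 h and assayed by protein precipitation LC-MS/MS. Trapezoidal AUC0-6h used actual times. AUC and Cmax were log-transformed; mixed model had volume and period fixed, subject random.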

[3] = linear mixed model, log-transformed
[4] = single oral semaglutide tablet with 300 mg SNAC, fasting healthy men

2^β, estimated fold change in AUC0-24h,semaglutide if time to CTE is doubled [1, 3] | 2^β, estimated fold change in Cmax,semaglutide if time to CTE is doubled [1, 3] | 2^β, estimated fold change in tmax,semaglutide if time to CTE is doubled [1, 3] | AUC0-24h,semaglutide, higher with 50 versus 240 mL water ([1]; single 10 mg oral semaglutide) | Cmax,semaglutide, higher with 50 versus 240 mL water ([1]; single 10 mg oral semaglutide) | Median tmax,SNAC ([2]; 50 mL water) | Median tmax,SNAC ([2]; 240 mL water) | AUC0-6h,SNAC, lower with 50 versus 240 mL water [2, 4] | Cmax,SNAC, lower with 50 versus 240 mL water [2, 4] | Structure (SMILES)
approximately 2 | approximately 2 | ~1.5 | approximately 70% | approximately 70% | – | – | – | – | CC[C@H](C)[C@H](NC(=O)[C@H](Cc1ccccc1)NC(=O)[C@H](CCC(=O)O)NC(=O)[C@H](CCCCNC(=O)COCCOCCNC(=O)COCCOCCNC(=O)CC[C@H](NC(=O)CCCCCCCCCCCCCCCCC(=O)O)C(=O)O)NC(=O)[C@H](C)NC(=O)[C@H](C)NC(=O)[C@H](CCC(N)=O)NC(=O)CNC(=O)[C@H](CCC(=O)O)NC(=O)[C@H](CC(C)C)NC(=O)[C@H](Cc1ccc(O)cc1)NC(=O)[C@H](CO)NC(=O)[C@H](CO)NC(=O)[C@@H](NC(=O)[C@H](CC(=O)O)NC(=O)[C@H](CO)NC(=O)[C@@H](NC(=O)[C@H](Cc1ccccc1)NC(=O)[C@@H](NC(=O)CNC(=O)[C@H](CCC(=O)O)NC(=O)C(C)(C)NC(=O)[C@@H](N)Cc1cnc[nH]1)[C@@H](C)O)[C@@H](C)O)C(C)C)C(=O)N[C@@H](C)C(=O)N[C@@H](Cc1c[nH]c2ccccc12)C(=O)N[C@@H](CC(C)C)C(=O)N[C@H](C(=O)N[C@@H](CCCNC(=N)N)C(=O)NCC(=O)N[C@@H](CCCNC(=N)N)C(=O)NCC(=O)O)C(C)C [semaglutide]
– | – | – | – | – | 18 min | 18 min | 19% | 38% | O=C([O-])CCCCCCCNC(=O)c1ccccc1O.[Na+] [SNAC, sodium N‐(8‐[2‐hydroxybenzoyl]amino) caprylate]
